Results on 29 molecules are retold here after ChEMBL document CHEMBL1221306, “Synthesis, activity, and pharmacokinetic properties of a series of conformationally-restricted thiourea analogs as novel hepatitis C virus inhibitors” (Bioorg Med Chem, 2010).

One data set has as its system Hepatitis C virus. Kind of data set: Antiviral activity against HCV1b infected in human HuH7 cells assessed as inhibition of viral replication after 24 hrs. To be noted: genotype 1b, Huh-7, 24 h. It is filed as functional, organism-based, Hepacivirus hominis.
Data set [1] is described as follows: Cytotoxicity against human HuH7 cells after 24 hrs. It is filed as cell-based, Huh-7.
Data set [2] can be described thus: Clearance in Sprague-Dawley rat at 5 mg/kg, iv. To be noted: in vivo. The data set is classed as ADME, organism-based. Set-up: dose 5 mg/kg, route intravenous. The gist of the method:
(§1)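 Male rats (330–380 g, 9–10 weeks old, n = 3) were given the compound as a solution in DMA/propylene glycol (20:80, v/v), either iv at 5 mg/kg or po at 25 mg/kg. Rats were fasted and had jugular-vein cannulae. Blood was sampled at 0, 2, 5 (iv only) and 15 min, 30 min, and 1, 2, 4, 6, 8 and 24 h. Plasma was assayed by HPLC–MS/MS and analysed non-compartmentally.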

Data set [3] in a line: Volume of distribution at steady state in Sprague-Dawley rat at 5 mg/kg, iv. To be noted: in vivo, read-out: Vdss. The arrangement: dose 5 mg/kg, route intravenous. It is filed as ADME, organism-based. The gist of the method:
as §1

Data set [4] can be described thus: Half life in Sprague-Dawley rat at 5 mg/kg, iv. It is filed as ADME, organism-based. Set-up: dose 5 mg/kg, route intravenous. As to conditions: in vivo. The gist of the method: as §1
A short description of data set [5]: AUC in Sprague-Dawley rat at 5 mg/kg, iv. The data set is classed as ADME, organism-based. The arrangement: dose 5 mg/kg, route intravenous. As to conditions: plasma. The gist of the method: as §1
Data set [6] can be described thus: Cmax in Sprague-Dawley rat at 25 mg/kg, po. The data set is classed as ADME, organism-based. Set-up: dose 25 mg/kg, route oral. As to conditions: in vivo. The gist of the method: as §1
The nature of data set [7]: Tmax in Sprague-Dawley rat at 25 mg/kg, po. The data set is classed as ADME, organism-based. Set-up: dose 25 mg/kg, route oral. As to conditions: in vivo. The gist of the method:
as §1

Data set [8] in a line: Half life in Sprague-Dawley rat at 25 mg/kg, po. The data set is classed as ADME, organism-based. As to conditions: in vivo. Set-up: dose 25 mg/kg, route oral. The gist of the method:
as §1

Data set [9] is described as follows: AUC in Sprague-Dawley rat at 25 mg/kg, po. The arrangement: dose 25 mg/kg, route oral. To be noted: plasma. The data set is classed as ADME, organism-based. The gist of the method:
as §1

A short description of data set [10]: Oral bioavailability in Sprague-Dawley rat at 25 mg/kg. The data set is classed as ADME, organism-based. To be noted: in vivo. The gist of the method: as §1

In the case of `NC(=S)Nc1ccc2c(c1)Cc1ccccc1-2`, the EC50 in the data set on Hepatitis C virus came out at 2.09 µM. The same molecule came in with a CC50 at 24 h in data set [1] of over 50 µM.
Take `NC(=S)Nc1ccc2c(c1)Cc1cc(Br)ccc1-2`: in the data set with Hepatitis C virus, the EC50 was found to be 0.3 µM. In [1], the cytotoxic concentration (CC50) at 24 h was over 50 µM. In [2], this molecule yielded a clearance of 17 mL/min/kg. Besides, the Vd in data set [3] is 2.8 L/kg. In addition, the results for the half-life in data set [4] and in data set [8] were 2.6 h and 3.8 h, respectively. For the same molecule, the AUC in data set [5] turned out to be 4940 ng·h/mL; in data set [9], 294 ng·h/mL. The peak level in [6] (Cmax) was 106 ng/mL. Also, the time of peak concentration (Tmax) in data set [7] was found to be 0.7 h. In addition, the bioavailability in data set [10] is 1.2%.
As to `NC(=S)Nc1ccc2c(c1)C(=O)c1cc(Br)ccc1-2`, in the data set with Hepatitis C virus, the EC50 was determined as 0.57 µM. For the same molecule, in data set [1], the CC50 at 24 h was over 50 µM. The same molecule had a clearance in [2] of 127 mL/min/kg. Further, in data set [3], the Vd was found to be 2 L/kg. The results for the half-life in data set [4] and in data set [8] were 1.4 h and 1.7 h, respectively. The AUC in data set [5] is 655 ng·h/mL; in [9], 43 ng·h/mL. Also, the Cmax in data set [6] came to 65.3 ng/mL. Further, in [7], the time of peak concentration (Tmax) came to 0.25 h. The same molecule returned a bioavailability in data set [10] of 1.3%.
Turning to `NC(=S)Nc1ccc2c(c1)-c1ccccc1C2=O`, the EC50 in the data set on Hepatitis C virus was 21 µM. The CC50 at 24 h in data set [1] is over 50 µM.
The corresponding values for `COc1cc2c(cc1NC(N)=S)oc1ccccc12` are 5.51 µM and over 50 µM.
The corresponding values for `CCn1c2ccccc2c2cc(NC(N)=S)ccc21` are 7.55 µM and over 50 µM.
The corresponding values for `NC(=S)Nc1ccc2oc(=O)c3ccccc3c2c1` are over 50 µM and over 50 µM.
As for `NC(=S)Nc1ccc2c(c1)N1CCN=C1S2`, the EC50 in the data set on Hepatitis C virus was over 50 µM. The molecule also came in with a CC50 at 24 h in data set [1] of over 50 µM.
Take `NC(=S)Nc1ccc2cn[nH]c2c1`: the EC50 in the data set on Hepatitis C virus is over 50 µM. Further, the CC50 at 24 h in data set [1] was over 50 µM.
With `NC(=S)Nc1ccc2nn[nH]c2c1`, in the data set with Hepatitis C virus, the EC50 is over 50 µM. The molecule also showed a CC50 at 24 h in data set [1] of over 50 µM.
For the molecule `NC(=S)Nc1ccc2[nH]ncc2c1`, in the data set with Hepatitis C virus, the EC50 is over 50 µM. In data set [1], this molecule displayed a CC50 at 24 h of over 50 µM.
Take `NC(=O)Nc1ccc2c(c1)Cc1cc(Br)ccc1-2`: in the data set on Hepatitis C virus, the EC50 is over 50 µM. The molecule further gave a CC50 at 24 h in data set [1] of over 50 µM.
For `S=C(Nc1ccccc1)Nc1ccc2c(c1)Cc1cc(Br)ccc1-2`, in the data set on Hepatitis C virus, the EC50 was 42.8 µM. The same molecule displayed a 50% cytotoxic concentration (CC50) at 24 h in data set [1] of 46.2 µM.
The corresponding values for `S=C(NCc1ccccc1)Nc1ccc2c(c1)Cc1cc(Br)ccc1-2` are over 50 µM and over 50 µM.
The like results for `S=C(Nc1ccc2c(c1)Cc1cc(Br)ccc1-2)Nc1cccc2ccccc12` were, in that order, 15.4 µM and over 50 µM.
The like results for `S=C(Nc1ccc(N2CCOCC2)cc1)Nc1ccc2c(c1)Cc1cc(Br)ccc1-2` were, in that order, 34.1 µM and 18.1 µM.
Take `S=C(Nc1cccnc1)Nc1ccc2c(c1)Cc1cc(Br)ccc1-2`: in the data set with Hepatitis C virus, the EC50 is over 50 µM. This molecule showed a CC50 at 24 h in data set [1] of 19.7 µM.
The like results for `CNC(=S)Nc1ccc2c(c1)Cc1cc(Br)ccc1-2` were, in that order, over 50 µM and over 50 µM.
The like results for `CCNC(=S)Nc1ccc2c(c1)Cc1cc(Br)ccc1-2` were, in that order, over 50 µM and over 50 µM.
The like results for `NC(=S)Nc1ccc2c(c1)Cc1cc(N)ccc1-2` were, in that order, over 50 µM and over 50 µM.
In the case of `CN(C)c1ccc2c(c1)Cc1cc(NC(N)=S)ccc1-2`, in the data set on Hepatitis C virus, the EC50 came out at 1.11 µM. Further, in [1], the cytotoxic concentration (CC50) at 24 h is over 50 µM.
Consider `CCN(CC)c1ccc2c(c1)Cc1cc(NC(N)=S)ccc1-2`, for which the EC50 with Hepatitis C virus amounted to 0.83 µM. This molecule also returned a 50% cytotoxic concentration (CC50) at 24 h in [1] of over 50 µM.
As for `CCCN(CCC)c1ccc2c(c1)Cc1cc(NC(N)=S)ccc1-2`, in the data set with Hepatitis C virus, the EC50 turned out to be 0.44 µM. The CC50 at 24 h in data set [1] was 19.5 µM.
The like results for `CCCCN(CCCC)c1ccc2c(c1)Cc1cc(NC(N)=S)ccc1-2` were, in that order, 0.72 µM and 40.7 µM.
In the case of `NC(=S)Nc1ccc2c(c1)Cc1cc(N(Cc3ccccc3)Cc3ccccc3)ccc1-2`, in the data set with Hepatitis C virus, the concentration for a half-maximal effect (EC50) came to 0.39 µM. Also, it took 35.6 µM to reach half-maximal cytotoxicity in data set [1] (CC50 at 24 h).
The like results for `CCCNc1ccc2c(c1)Cc1cc(NC(N)=S)ccc1-2` were, in that order, 0.42 µM and over 50 µM.
As for `CCCCNc1ccc2c(c1)Cc1cc(NC(N)=S)ccc1-2`, in the data set with Hepatitis C virus, the EC50 was found to be 0.38 µM. In [1], the CC50 at 24 h was over 50 µM.
The corresponding values for `NC(=S)Nc1ccc2c(c1)Cc1cc(NCc3ccccc3)ccc1-2` are 0.49 µM and over 50 µM.
In the case of `NC(=S)Nc1cccc(Oc2ccccc2)c1`, the CC50 at 24 h in [1] is over 50 µM.

Broadly, the EC50 is the concentration giving half of the maximal effect. One may read the CC50 as the concentration at which the toxic effect on the cells reaches its halfway point. Read a low CC50 as greater toxicity to the cells. One may read the clearance as the rate of elimination divided by the concentration. Low values mean a low capacity for elimination, high ones a high capacity for elimination. Usually half-life stands for the time needed for the level to fall by half in the phase considered. A high value points to slow loss. The term AUC denotes the area under the concentration-time curve, a measure of exposure. Read a high AUC as more exposure. One may read the Cmax as the peak of the concentration-time curve. Usually Tmax stands for the time from dosing to the highest level. Broadly, the bioavailability is the share of a dose that reaches the circulation, judged against a reference dose that is usually intravenous. Low readings indicate poor availability, high ones good availability.
